In the library only some 1.8% were active in any assay of this set; here they are far more common.
M4 antag: blocks acetylcholine activation of human M4 receptor | P08173 | CHO-hM4 cells, ACh EC80, Fluo-8 calcium fluorescence | inhibition, % at 3 µM | 360,000 compounds, 0.73% hits | AID 624125;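 active = inhibition above its plate's cutoff, the mean inhibition of sample wells plus 3 SD, cut at about 27% in these data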;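 also: 0% = acetylcholine EC80 with DMSO and 100% = DMSO without agonist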
CHRM5 agonist: CHRM5 agonism in calcium assay | CHO-K1 hM5 cells, Fluo-8 calcium fluorescence; 0% DMSO wells, 100% maximal acetylcholine response | activation, % at 3 µM | 360,000 compounds, 0.19% hits | AID 624037;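 active = activation above the run's mean over test compounds plus 3 SD, cut at about 23% in these data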;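 also: signal is peak over basal fluorescence ratio across the kinetic read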
Target sequence (P08912 whole entry, looked up): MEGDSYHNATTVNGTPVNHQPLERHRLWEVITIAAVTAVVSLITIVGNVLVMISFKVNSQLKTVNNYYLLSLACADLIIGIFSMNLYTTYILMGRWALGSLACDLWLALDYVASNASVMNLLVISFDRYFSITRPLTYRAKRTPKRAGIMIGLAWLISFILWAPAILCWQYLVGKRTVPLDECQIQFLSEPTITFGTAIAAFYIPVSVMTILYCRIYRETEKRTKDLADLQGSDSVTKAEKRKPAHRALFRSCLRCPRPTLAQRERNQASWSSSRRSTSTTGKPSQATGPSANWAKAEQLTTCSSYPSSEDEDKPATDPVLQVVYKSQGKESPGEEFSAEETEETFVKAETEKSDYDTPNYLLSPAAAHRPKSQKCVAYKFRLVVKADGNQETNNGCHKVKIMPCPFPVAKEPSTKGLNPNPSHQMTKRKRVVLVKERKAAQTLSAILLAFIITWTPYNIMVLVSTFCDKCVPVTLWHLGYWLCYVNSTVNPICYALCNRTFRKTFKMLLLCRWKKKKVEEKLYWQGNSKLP
CHRM5 antagonist: antagonists of human muscarinic M5 receptor (CHRM5). P08912. CHO-hM5 cells, Fluo-8 calcium fluorescence, ACh EC80. inhibition, % at 3 µM. 360,000 compounds, 0.59% hits. AID 624040;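 active = inhibition above a per-plate cutoff, the mean of that plate's test compounds plus 3 SD, cut at about 27% in these data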;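 also: 0% = acetylcholine EC80 with DMSO and 100% = DMSO without agonist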
CHRM5 PAM: potentiates acetylcholine response at human M5 receptor; 360,000 compounds, 0.3% hits; CHO-K1 hM5, Fluo-8 calcium, ACh EC20 PAM; 0% = ACh EC20, 100% = ACh EC100; activation, % at 3 µM; P08912;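 active = activation above the run cutoff, the mean activation of all test compounds plus 3 SD, cut at about 18% in these data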
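system = human M5 receptor in CHO-K1 cells | compound = one concentration, 3 µM final (nominal) | schedule = Post-acetylcholine fluorescence recording 140 s | signal = Fluo-8 calcium dye fluorescence, kinetic read | benchmarks = low control EC20 acetylcholine (0%), high control EC100 acetylcholine (100%) | repeats = singlicate, one well per test compound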
M4 ag: CHRM4 agonism in calcium assay; P08173; CHO-K1 hM4/Gqi5, Fluo-8 calcium fluorescence; vehicle 0%, full acetylcholine response 100%; activation, % at 3 µM; 360,000 compounds, 0.14% hits; AID 624127;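 active = activation above the run mean over all test wells plus 3 SD, cut at about 32% in these data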;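 also: peak over basal fluorescence ratio per well then scaled between controls; 0% = DMSO wells and 100% = acetylcholine at EC100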
CHRM4 PAM: potentiates acetylcholine response at human M4 receptor. P08173. CHO-K1 hM4/Gqi5, Fluo-8 calcium fluorescence, ACh EC20; 0% = ACh EC20, 100% = maximal ACh. activation, % at 3 µM. 360,000 compounds, 0.4% hits;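 active = activation above its plate's cutoff, the mean activation of sample wells plus 3 SD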
* marks the source's active call; other numbers are inactive results; ! = not active in a repeat.

SMILES	M4 antag	CHRM5 agonist	CHRM5 antagonist	CHRM5 PAM	M4 ag	CHRM4 PAM
CCOC(=O)Nc1ccc2c(C)cc(=O)oc2c1	4	2	2	-8	3	5
NC(=O)CSc1nc(O)cc(=O)n1-c1ccccc1	0	-1	2	1	1	17*
S=c1[nH]nc(-c2ccncc2)n1/N=C/c1cn(-c2ccccc2)nc1-c1ccccc1	0	17	5	23*	12	9
Cc1ccc(S(=O)(=O)Nc2cccc3cccnc23)cc1	32*	-3	18	-5	3	-5
COc1ccc(N2C(=O)CSC23C(=O)N2c4c(cccc43)C(C)=CC2(C)C)cc1 (stereo unspecified)	4	-5	-3	4	-2	-8
CCOC(=O)CN1C(=O)C2(OCCCO2)c2cc(Br)ccc21	0	4	-10	13	0	-1
O=C(CSc1nnc(-c2ccccc2F)n1C1CC1)NCc1ccco1	-12	2	-6	6	2	9
Cc1ccc(N2CCCn3c2cc(C)c(C#N)c3=O)cc1Cl	1	-1	-5	6	1	38*
Cc1ccccc1C(=O)OC1CCN(C)CC1	9	-9	12	-20	0	-8
CCCOc1ccc(OC(=O)c2ccc(Br)o2)cc1	3	9	-2	-4	76*	12
CC(C)(C)NS(=O)(=O)c1ccc(NC(=O)Cc2ccccc2[N+](=O)[O-])cc1	-5	0	-13	1	9	20*
CCOC(=O)CSc1nc(-c2ccccc2)nc2ccc(F)cc12	8	3	-7	4	1	28*
NC(Cc1ccc(C(F)(F)F)cc1)c1csc(Nc2ccccn2)n1 (stereo unspecified)	-3	5	5	1	41*	0
NC(=O)CC[C@H](NC(=O)c1ccc(F)cc1)C(=O)OCC(=O)Nc1ccc(N2CCOCC2)cc1	-12	-2	-4	2	0	24*
CC(=O)c1cccc(N=C2NC(=O)CS2)c1	14	-1	6	0	0	4
COc1ccc(-c2nnc(SCC(=O)NC3CCCc4ccccc43)n2N)cc1 (stereo unspecified)	-2	-1	-4	7	2	2
COc1cc(C(C)=O)ccc1O	-4	1	-2	-5	1	2
Cc1cccc(NC(=O)Nc2ccc(Cl)cc2)n1	0	1	0	-1	1	0
Brc1cnc(N2CCCC2)nc1N1CCOCC1	27*	-3	5	-1	0	11
O=C(O)C1C2CC(C(Br)C2Br)C1C(=O)O (stereo unspecified)	-10	2	6	-5	1	5
Cc1ccc(CC2C(=O)N(c3ccc(C)cc3)C(=O)C2C)cc1 (stereo unspecified)	-26	-7	-16	-1	0	11
COc1ccccc1NC(=O)CSc1nc(=O)n2cc(C)ccc2n1	1	-1	1	4	3	-2
O=C(Nc1cccc(Cl)c1)Nc1nc(-c2ccc(Cl)cc2)cs1	24	5	23	-15	10	0
Cc1ccc(C(=O)CSc2nc3cc(S(=O)(=O)N4CCOCC4)ccc3o2)cc1	-9	0	-11	19*	1	7
COCCn1c2nc(=O)n(-c3ccccc3)c(=O)c-2nc2ccccc21	17	28*	8	-6	65*	-12
SMILES	M4 antag	CHRM5 agonist	CHRM5 antagonist	CHRM5 PAM	M4 ag	CHRM4 PAM
COc1ccc(OC)c(Nc2nc(NCCCN(C)C)nc(N)c2[N+](=O)[O-])c1	2	1	10	-6	3	-3
CC(C)CNC(=S)NNC(=O)c1ccco1	3	0	-6	12	1	38*
CC1(C)C(=O)Nc2ccccc2N1C(=O)COC(=O)COc1ccc(C#N)cc1	0	0	7	-2	8	-2
CN(Cc1cnn(C)c1)C(=O)CC1C(=O)NCCN1Cc1cccc(Oc2ccccc2)c1 (stereo unspecified)	4	-6	32*	-14	4	0
COC(=O)c1cn(-c2ccccc2)nc1-c1ccc(OC)c(OC)c1	-24	6	12	19*	5	5
CCCCOc1ccc(Cc2c(O)nc(SC)[nH]c2=O)cc1	18	7	30*	51*	5	18*
CC1(C)O[C@@H]2C[C@H]3[C@@H]4CCC5=CC(=O)C=C[C@]5(C)[C@@]4(F)[C@@H](O)C[C@]3(C)[C@]2(C(=O)CO)O1	46*	1	6	-13	2	-15
Cc1ccc(NC(=S)NCCc2ccccc2)c(C)c1	8	-7	-2	3	-1	-4
CC(=O)CC(C)(C)Nc1nc2ccc([N+](=O)[O-])cc2o1	-9	5	-11	25*	1	7
O=C1OC(c2cccs2)Sc2ccccc21 (stereo unspecified)	-8	-6	-1	-3	-1	4
Cn1c(=O)c2[nH]c(C3CCCC3)nc2n(C)c1=O	101*	1	0	-4	1	-20
CC(=O)N1CCN(c2ccc(NC(=O)c3ccc(C)c([N+](=O)[O-])c3)cc2)CC1	0	8	-15	18*	6	-10
COc1cccc(N(C(=O)Cn2nnc3ccccc32)C(C(=O)NCc2ccco2)c2cccnc2)c1 (stereo unspecified)	-4	0	-1	2	1	1
S=C(Nc1ccc(Cl)c(Cl)c1)NC1CCCCC1	15	3	29*	-23	18	-10
O=C(O)c1ccccc1Cc1nc2cc(Cl)ccc2c(=O)[nH]1	8	2	13	6	-1	-4
COc1cccc(CNC(=O)C2=Cc3cccc(OC)c3OC2)c1	-4	-2	-6	2	0	1
CN(C)CCn1c2c(c(SCC(=O)Nc3ccccc3)nc1=O)CCCC2	5	-3	-8	6	0	0
CCN(CC)CC#CCC(O)(c1ccccc1)c1ccc(Br)cc1 (stereo unspecified)	30*	-8	11	-17	7	-25
NNc1ccc([N+](=O)[O-])c2[nH][nH]c(=O)c12	-6	-1	5	-4	-1	10
OC[C@@H]1CN(Cc2ccc(-c3ccccc3)cc2)C[C@H](n2cnc3c(Nc4ccccc4)ncnc32)O1	37*	3	22	-15	21	-11
CCCCCCCCCC[n+]1cccc2c3ccccc3ccc21	58*	-9	46*	-30	5	-23
Cc1cn(C(C)C)c(=O)n(-c2ccccc2)c1=O	5	2	1	3	0	2

Compound activity as filed in PubChem.
